Screening results as filed in PubChem BioAssay.
This is a sample that favours compounds with a hit; in the whole collection about 3.1% have one here.
KCNQ1 block = blocks the human KCNQ1 potassium channel; P51787; CHO-K1 KCNQ1, FluxOR thallium flux fluorescence; stronger effect = higher value; B-score at 10 µM; 310,000 tested, 1.3% active;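 active = compounds whose thallium flux B-score, printed positive for inhibition, exceeds three library SD while starting fluorescence stays within three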;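 also: channel opened by potassium depolarization with thallium stimulus after 20 min compound exposure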
KCNQ1 pot = human KCNQ1 channel potentiation or activation. CHO-K1 KCNQ1, thallium flux FluxOR fluorescence; stronger effect = higher value. B-score at 10 µM. 310,000 tested, 0.35% active;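 active = fluorescence ratio B-score, a plate-corrected score, at least three library SD, with initial intensity B-score within 5 SD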
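Assay system: stable KCNQ1 CHO-K1 line; medium: assay buffer, equal DMSO in all wells; timing: 90 min dye loading and 20 min compound exposure, both at room temperature; technique: kinetic FluxOR thallium fluorescence, 10-s 1-Hz baseline, 110-s post-stimulus read; read-out basis: B score of baseline-normalized fluorescence ratio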
hERG protect = hERG (human) protection from proarrhythmic block; Q12809; CHO-hERG, FluxOR thallium flux, dofetilide IC70 present; activation (rescue from dofetilide block), less the hit threshold, % at 10 µM; 310,000 tested, 0.51% active; AID 1511;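 active = activation above the mean of controls blocked by dofetilide plus 5 SD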;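 also: thallium influx through hERG after potassium depolarization seen as dye fluorescence rise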
KCNK9 block = inhibitors of human KCNK9 two-pore domain potassium channel; Q9NPC2; HEK293 KCNK9, FluxOR thallium flux fluorescence; stronger effect = lower value; B-score at 10 µM; 310,000 tested, 1.2% active; AID 488922;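 active = ratio B-score over 3 SD below the library mean, with starting fluorescence within 5 SD of its mean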;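 also: negative B-score means less thallium flux so channel inhibition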
Target sequence (Q9NPC2 whole entry, looked up, the tested form may be a part): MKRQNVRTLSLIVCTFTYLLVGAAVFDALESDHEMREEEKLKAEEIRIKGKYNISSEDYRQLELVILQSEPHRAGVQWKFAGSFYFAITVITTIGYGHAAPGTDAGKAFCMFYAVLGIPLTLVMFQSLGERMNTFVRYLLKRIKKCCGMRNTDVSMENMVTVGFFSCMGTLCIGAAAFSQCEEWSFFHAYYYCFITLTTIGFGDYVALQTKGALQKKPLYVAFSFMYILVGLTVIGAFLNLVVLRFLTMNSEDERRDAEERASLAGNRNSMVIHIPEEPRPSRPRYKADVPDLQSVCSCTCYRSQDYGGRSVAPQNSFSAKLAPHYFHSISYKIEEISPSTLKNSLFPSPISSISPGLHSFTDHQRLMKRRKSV
KCNK3 block = human KCNK3 channel inhibition, primary screen; AID 602410; CHO-KCNK3 thallium flux, FluxOR fluorescence; stronger effect = lower value; B-score at 10 µM; O14649; 340,000 tested, 0.84% active;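 active = B-score under library mean minus 4 SD, starting fluorescence ratio at most library mean plus 5 SD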;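 also: more negative B-score means stronger inhibition of thallium flux through KCNK3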
Starred values were filed as active, the others as inactive; i = inactive; · = no result given; ! = not confirmed by another sample.

SMILES | KCNQ1 block | KCNQ1 pot | hERG protect | KCNK9 block | KCNK3 block
COC(=O)C1=C(Nc2ccccc2NS(=O)(=O)c2ccc(C(F)(F)F)cc2Cl)CSC1 | 6* | i | -11 | i | i
Cc1cc(Nc2ccccc2)n(C(=O)c2ccc(Cl)cc2)n1 | i | i | -7 | -6.6* | i
O=C(CN1CCN(S(=O)(=O)c2cccs2)CC1)NCC1CCCCC1 | · | · | · | · | i
COc1ccc(/C=N/NC(=O)c2ccc(O)cc2)cc1CN1CCCc2ccccc21 | i | i | -10 | -7.9* | i
CN(CC(=O)Nc1ccccc1C(F)(F)F)C(=O)C1CC1 | · | · | · | · | i
CC(=O)Nc1cccc(NC(=O)c2ccc3c(c2)CCN3S(=O)(=O)c2ccccc2)c1 | i | i | -9 | i | i
COc1cc(OC)cc(C(=O)NC(=S)N2CCCCCC2)c1 | i | i | 10* | i | i
O=C(Nc1cccc(Cl)c1)C1C2C=CC3(O2)C1C(=O)N(CCCN1CCCCC1)C3C(=O)NC1CCCCC1 (configuration not stated) | i | i | -9 | i | i
C[C@H](CO)N1C[C@H](C)[C@@H](CN(C)S(C)(=O)=O)Oc2ccc(NS(=O)(=O)c3cn(C)cn3)cc2C1=O | · | · | · | · | i
CN(C)N=C1c2cc(S(=O)(=O)N(C)C)ccc2-c2ccc(S(=O)(=O)N(C)C)cc21 | i | i | -5 | i | i
CCCCCCCCCCCCCCCC[n+]1ccccc1 | · | · | · | · | -11*!
CCNC(=O)c1cc(Cl)ccc1OC | i | i | -9 | i | i
Cc1cccc(NC(=O)C2c3ccccc3C(=O)N3CCc4ccccc4C23)n1 (configuration not stated) | i | i | -6 | -7.4* | i
O=C(NCc1ccc(Cl)cc1)c1cc(=O)[nH]c2ccccc12 | i | i | -5 | i | i
CN1CCN(CCCN2c3ccccc3Sc3ccc(C(F)(F)F)cc32)CC1 | 6* | i | -23 | i | i
Cc1ccc(OCc2cc(C(=O)NC3CCCCC3)no2)cn1 | i | i | -13 | i | i
CCn1c(SCC(N)=O)nc2c(c1=O)C1(CCCC1)Cc1ccccc1-2 | i | i | -4 | -6.7* | i
Cc1c(Cl)cccc1NC(=S)NCCc1ccccn1 | i | i | -4 | i | i
COc1cc(C(=S)N2CCOCC2)ccc1OC(=O)c1ccc([N+](=O)[O-])cc1[N+](=O)[O-] | i | i | 5.9* | i | i
CCOC(=O)c1cc(-c2ccccc2)sc1NC(=O)C(C)Sc1nnc(C)s1 (configuration not stated) | i | i | -9 | -7* | i
CCNC(=S)N1CCC(C(N)=O)CC1 | i | i | -12 | i | i
CC(=O)N(C)C1=C(O)c2ccccc2C(=O)C1=O | i | i | -8 | i | i
O=C(CNCC1CCCCC1)Nc1ccc(OC(F)(F)F)cc1 | i | 20* | -20 | i | i
COc1ccc(OC)c(C(=O)c2coc3cc(Br)c(O)c(Br)c23)c1 | i | i | -7 | -7.6* | i
COc1ccc(CNCCc2ccccc2)cc1OCC(N)=O | i | i | -6 | i | i
Cc1ccc(CNC(=O)c2cn(C3CCCC3)c(=O)c3c2c2ccccc2n3C)o1 | i | i | -4 | -6.7* | ·
CCOC(=O)CN1C(c2ccccc2O)Nc2ccc(Br)cc2C1c1ccccc1 (configuration not stated) | i | i | -7 | -7.4* | i
O=C(CSc1nc2ccccc2c(=O)n1-c1ccc(F)cc1F)Nc1ccc2c(c1)CCC2 | i | i | -11 | -7.6* | i
C/C(=N\NC(=S)NC(C)C)c1ccccc1 | i | i | -12 | i | i
COc1cc(C)nc(N2CCCC(C(=O)Nc3cc(Cl)ccc3OC)C2)n1 (configuration not stated) | i | i | -7 | -6.8* | i
